How the values were obtained:
Homo sapiens = species on record: Homo sapiens; experiment: Selectivity index, ratio of EC50 for human mGlu4 receptor to EC50 for human mGlu1 receptor
[1] = biological target: Metabotropic glutamate receptor 1 (Rattus norvegicus, UniProt P23385); experiment: Positive allosteric modulation of rat mGlu1 receptor assessed as potentiation of glutamate-induced calcium mobiliztion by cell based assay; type: functional
Outline: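 Rat mGlu1 WT calcium mobilization concentration-response curves. EC50 and % Glu Max were derived from the curves.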

[2] = biological target: Metabotropic glutamate receptor 2 (Homo sapiens) (UniProt Q14416); experiment: Positive allosteric modulation of mGlu2 receptor (unknown origin) assessed as potentiation of glutamate-induced response by cell-based assay
Sequence of Metabotropic glutamate receptor 2 (Homo sapiens) (Q14416 19-872 limits assumed): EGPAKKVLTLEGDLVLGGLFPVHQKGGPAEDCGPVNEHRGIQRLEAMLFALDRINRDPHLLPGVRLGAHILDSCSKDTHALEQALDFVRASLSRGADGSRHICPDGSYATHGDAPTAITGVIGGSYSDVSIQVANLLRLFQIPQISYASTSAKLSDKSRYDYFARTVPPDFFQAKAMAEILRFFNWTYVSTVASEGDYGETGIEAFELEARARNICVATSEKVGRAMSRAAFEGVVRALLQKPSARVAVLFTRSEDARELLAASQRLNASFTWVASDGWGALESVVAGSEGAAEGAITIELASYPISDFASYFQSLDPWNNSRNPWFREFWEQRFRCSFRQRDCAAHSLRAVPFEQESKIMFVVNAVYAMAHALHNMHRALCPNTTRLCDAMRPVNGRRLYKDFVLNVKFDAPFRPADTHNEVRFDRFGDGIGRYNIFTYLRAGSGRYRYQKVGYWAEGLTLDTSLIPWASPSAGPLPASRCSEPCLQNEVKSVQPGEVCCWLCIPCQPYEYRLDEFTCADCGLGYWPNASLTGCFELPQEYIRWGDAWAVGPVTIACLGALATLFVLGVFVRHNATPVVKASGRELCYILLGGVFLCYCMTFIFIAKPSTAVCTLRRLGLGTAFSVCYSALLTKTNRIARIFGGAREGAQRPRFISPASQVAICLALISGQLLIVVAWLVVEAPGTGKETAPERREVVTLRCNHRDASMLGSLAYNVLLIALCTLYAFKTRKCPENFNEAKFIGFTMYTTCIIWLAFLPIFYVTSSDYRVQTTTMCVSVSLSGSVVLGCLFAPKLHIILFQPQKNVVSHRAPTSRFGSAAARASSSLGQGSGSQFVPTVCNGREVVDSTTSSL
Outline: (§1)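 Selectivity counterscreen at the other mGlu subtypes using the standard fold-shift paradigm. Compound was tested at 10 μM against the glutamate concentration-response curve, and the shift of that curve was read.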

[3] = biological target: Metabotropic glutamate receptor 3 (Homo sapiens) (UniProt Q14832); experiment: Positive allosteric modulation of mGlu3 receptor (unknown origin) assessed as potentiation of glutamate-induced response by cell-based assay; outline: as §1
Sequence of Metabotropic glutamate receptor 3 (Homo sapiens) (Q14832 23-879 limits assumed): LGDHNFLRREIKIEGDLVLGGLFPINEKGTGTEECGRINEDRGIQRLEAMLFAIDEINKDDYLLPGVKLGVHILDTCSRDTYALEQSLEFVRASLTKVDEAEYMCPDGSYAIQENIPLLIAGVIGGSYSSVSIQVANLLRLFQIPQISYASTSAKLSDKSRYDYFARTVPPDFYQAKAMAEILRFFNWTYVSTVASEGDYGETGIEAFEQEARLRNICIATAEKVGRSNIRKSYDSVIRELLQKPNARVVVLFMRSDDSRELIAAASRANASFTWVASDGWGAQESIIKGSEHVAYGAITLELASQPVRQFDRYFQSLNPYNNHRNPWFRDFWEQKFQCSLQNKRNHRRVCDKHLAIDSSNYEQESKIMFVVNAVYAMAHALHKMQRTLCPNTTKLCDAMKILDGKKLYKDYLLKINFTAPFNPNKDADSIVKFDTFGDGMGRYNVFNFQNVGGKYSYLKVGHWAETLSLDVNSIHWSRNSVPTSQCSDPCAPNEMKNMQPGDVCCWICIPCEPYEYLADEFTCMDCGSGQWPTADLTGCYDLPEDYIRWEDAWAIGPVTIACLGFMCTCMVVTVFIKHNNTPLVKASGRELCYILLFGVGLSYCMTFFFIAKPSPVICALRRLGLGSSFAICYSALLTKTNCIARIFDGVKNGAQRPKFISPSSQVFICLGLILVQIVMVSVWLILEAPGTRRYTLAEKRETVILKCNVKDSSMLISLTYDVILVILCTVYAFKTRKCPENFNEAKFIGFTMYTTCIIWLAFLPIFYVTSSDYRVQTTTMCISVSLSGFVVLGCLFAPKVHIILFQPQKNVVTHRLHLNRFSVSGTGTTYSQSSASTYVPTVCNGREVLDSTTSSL

Plasma [4] = experiment: Fraction unbound in human plasma; type: ADME, cell-free
Plasma [5] = experiment: Fraction unbound in rat plasma; type: ADME, cell-free
Cytochrome P450 2D6 = Cytochrome P450 2D6 (Homo sapiens, UniProt P10635); experiment: Inhibition of CYP2D6 in human liver microsomes by LC-MS/MS analysis; type: ADME
Sequence of Cytochrome P450 2D6 (P10635 whole entry): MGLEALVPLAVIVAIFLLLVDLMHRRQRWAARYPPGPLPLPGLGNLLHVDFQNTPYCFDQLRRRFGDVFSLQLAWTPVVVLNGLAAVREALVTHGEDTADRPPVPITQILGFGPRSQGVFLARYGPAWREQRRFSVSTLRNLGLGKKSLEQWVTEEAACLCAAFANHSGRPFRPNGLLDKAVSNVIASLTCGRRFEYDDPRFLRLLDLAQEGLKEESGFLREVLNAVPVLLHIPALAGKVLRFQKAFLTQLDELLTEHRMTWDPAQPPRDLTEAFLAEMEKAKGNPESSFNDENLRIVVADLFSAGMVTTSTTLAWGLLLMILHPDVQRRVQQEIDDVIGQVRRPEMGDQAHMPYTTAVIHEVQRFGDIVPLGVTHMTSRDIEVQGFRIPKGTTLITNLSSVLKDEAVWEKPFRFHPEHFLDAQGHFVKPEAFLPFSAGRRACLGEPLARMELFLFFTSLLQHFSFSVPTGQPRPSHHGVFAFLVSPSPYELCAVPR

[6] = test system: Metabotropic glutamate receptor 1 (Homo sapiens), Q13255 [P1014S]; experiment: Agonist activity at human mGlu1 P1014S mutant receptor expressed in HEK293 cells assessed as calcium mobilization at > 1 uM uM by Fluo-4AM dye based fluorescence analysis; type: functional, cell-based
Rattus norvegicus = experiment: Volume of distribution at steady state in Sprague-Dawley rat at 0.2 mg/kg, iv by LC-MS/MS analysis; conditions: in vivo
[7] = Ratio of drug level in brain to plasma of Sprague-Dawley rat at 0.2 mg/kg, iv after 0.25 hrs by LC-MS/MS analysis; conditions: read-out: BPR
[8] = biological target: Metabotropic glutamate receptor 4 (Homo sapiens, UniProt Q14833); experiment: Positive allosteric modulation of human mGlu4 receptor assessed as potentiation of glutamate-induced calcium mobiliztion by cell based assay relative to PHCCC
Sequence of Metabotropic glutamate receptor 4 (Q14833 whole entry): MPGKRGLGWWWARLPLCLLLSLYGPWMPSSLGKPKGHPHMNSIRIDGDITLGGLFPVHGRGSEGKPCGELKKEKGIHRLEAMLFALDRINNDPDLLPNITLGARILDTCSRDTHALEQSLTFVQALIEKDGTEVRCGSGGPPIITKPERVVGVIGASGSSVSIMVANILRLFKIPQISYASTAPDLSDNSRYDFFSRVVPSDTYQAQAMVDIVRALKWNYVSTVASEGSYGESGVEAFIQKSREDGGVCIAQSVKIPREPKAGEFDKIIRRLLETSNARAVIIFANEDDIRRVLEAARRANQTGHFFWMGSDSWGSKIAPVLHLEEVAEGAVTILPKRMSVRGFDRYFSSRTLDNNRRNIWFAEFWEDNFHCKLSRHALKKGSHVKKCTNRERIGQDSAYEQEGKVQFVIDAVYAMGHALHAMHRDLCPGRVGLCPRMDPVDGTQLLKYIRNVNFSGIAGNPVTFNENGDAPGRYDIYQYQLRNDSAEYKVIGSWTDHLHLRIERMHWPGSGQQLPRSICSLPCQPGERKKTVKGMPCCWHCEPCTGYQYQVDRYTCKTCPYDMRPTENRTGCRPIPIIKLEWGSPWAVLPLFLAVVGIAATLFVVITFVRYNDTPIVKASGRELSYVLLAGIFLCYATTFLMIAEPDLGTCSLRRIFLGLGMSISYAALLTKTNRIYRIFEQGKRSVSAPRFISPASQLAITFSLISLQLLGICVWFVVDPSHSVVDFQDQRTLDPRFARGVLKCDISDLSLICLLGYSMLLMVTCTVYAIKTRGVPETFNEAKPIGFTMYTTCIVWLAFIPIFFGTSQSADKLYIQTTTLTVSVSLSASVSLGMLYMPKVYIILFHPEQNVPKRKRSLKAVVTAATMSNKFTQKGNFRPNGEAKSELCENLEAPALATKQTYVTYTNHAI

Sequence of Metabotropic glutamate receptor 1 (P23385 whole entry): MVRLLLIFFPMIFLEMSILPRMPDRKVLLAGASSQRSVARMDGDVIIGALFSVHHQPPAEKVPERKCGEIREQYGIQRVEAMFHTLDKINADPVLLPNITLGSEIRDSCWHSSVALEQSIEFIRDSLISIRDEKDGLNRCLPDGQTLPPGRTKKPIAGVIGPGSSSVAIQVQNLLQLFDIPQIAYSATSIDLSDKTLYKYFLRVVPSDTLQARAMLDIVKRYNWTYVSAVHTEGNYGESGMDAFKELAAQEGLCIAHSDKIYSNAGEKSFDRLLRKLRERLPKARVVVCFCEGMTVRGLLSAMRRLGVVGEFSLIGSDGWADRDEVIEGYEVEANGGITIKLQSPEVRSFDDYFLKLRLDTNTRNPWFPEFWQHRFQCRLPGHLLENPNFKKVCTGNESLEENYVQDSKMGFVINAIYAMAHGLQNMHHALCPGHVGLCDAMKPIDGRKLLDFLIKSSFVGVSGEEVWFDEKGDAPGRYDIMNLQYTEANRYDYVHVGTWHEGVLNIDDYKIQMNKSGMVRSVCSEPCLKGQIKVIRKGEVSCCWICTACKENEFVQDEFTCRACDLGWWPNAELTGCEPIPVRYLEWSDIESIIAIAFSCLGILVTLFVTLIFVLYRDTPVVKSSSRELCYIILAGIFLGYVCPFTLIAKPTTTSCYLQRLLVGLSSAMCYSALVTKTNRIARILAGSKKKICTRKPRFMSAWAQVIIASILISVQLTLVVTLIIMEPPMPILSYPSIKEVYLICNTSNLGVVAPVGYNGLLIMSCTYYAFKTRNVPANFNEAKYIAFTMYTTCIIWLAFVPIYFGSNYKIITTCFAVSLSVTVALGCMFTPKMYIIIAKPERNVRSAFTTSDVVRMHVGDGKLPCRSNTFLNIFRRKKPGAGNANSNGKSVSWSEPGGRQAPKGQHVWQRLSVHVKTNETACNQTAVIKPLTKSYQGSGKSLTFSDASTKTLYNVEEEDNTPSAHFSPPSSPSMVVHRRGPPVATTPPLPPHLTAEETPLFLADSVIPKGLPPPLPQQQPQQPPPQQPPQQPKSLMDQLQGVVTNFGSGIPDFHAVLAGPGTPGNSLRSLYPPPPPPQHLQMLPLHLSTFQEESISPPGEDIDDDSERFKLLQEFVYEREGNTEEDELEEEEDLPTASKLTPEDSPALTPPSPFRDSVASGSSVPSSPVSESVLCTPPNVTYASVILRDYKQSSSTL

Ratio EC50 (Homo sapiens): 34.9
EC50 [1]: 40.7 nM
fold change (FC) [2]: < 2
fold change (FC) [3]: < 2
Fu (Plasma [4]): 0.051
Fu (Plasma [5]): 0.03
IC50 (Cytochrome P450 2D6): > 30 µM
Activity [6]: 40%
Vdss (Rattus norvegicus): 0.85 L/kg
Kp at 0.25 h [7]: 1.02
%max [8]: 122%
SMILES: Cc1ccoc1C(=O)Nc1ccc(N2C(=O)c3cccc(F)c3C2=O)c(Cl)c1
